From the RNAGym collection of RNA variant scans (doi:10.1126/science.aae0568) come the findings set out here.

The labels stand for the following.
B1: tRNA (parent)
chain: GUUCCGUUGGCGUAAUGGUAACGCGUCUCCCUCCUAAGGAGAAGACUGCGGGUUCGAGUCCCGUACGGAACG

Variants at the floor of the assay were thinned out. Bounds are passed on as bounds.

Variants of B1 are the subject of this series. Kind of series: yeast fitness relative to wild type (ratio to wild type); higher = fitter; tRNA-Arg(CCU), competitive growth, 37 C, YPD. In a few lines: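 For this measurement, the tRNA-Arg(CCU) gene was varied by chemical synthesis at a 3% per-site mutation rate across 69 sites, and each variant was placed at the native genomic locus in Saccharomyces cerevisiae. The pooled strains went through a 24-hour competition in YPD at 37°C in six parallel replicates, with amplicons from start and end populations read by 100-nucleotide paired-end sequencing. Darwinian fitness relative to wild type followed from the change in each genotype's frequency. Genotypes needed ≥ 100 starting reads, and estimates < 0.5 were set to 0.5.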
As to C55G U59A G63A, the yeast fitness is 0.673.
In the case of G56A C61U C62G it was ≤ 0.5; in that of G52A C55G A69U, ≤ 0.5; in that of G52C A69C, 0.687.
With U53A G67U G68A, the yeast fitness was ≤ 0.5.
With G51C G56A C62G C66A A70G, the yeast fitness was ≤ 0.5.
U53A A70G: the yeast fitness worked out at 0.594.
For the variant G51U C61U, the yeast fitness stood at 0.747.
For the variant G56A G58A, the yeast fitness was 0.907.
In the case of G56A G58C it was 0.95; in that of U54G C60U, ≤ 0.5.
Consider C55U U59A, for which the yeast fitness was determined as 0.891.
Regarding U54A A65C, the yeast fitness is 0.724.
Turning to U54A C61U, the yeast fitness worked out at 0.715.
As for U53C U59A, the yeast fitness came out at 0.731.
On to U54C A57G C60G, for which the yeast fitness worked out at 0.787.
On to C55G A57U C62U C66U, for which the yeast fitness was ≤ 0.5.
For U54C A65G the value was 0.97.
Regarding U54C A65C, the yeast fitness was determined as 0.862.
As for C55G C66U, the yeast fitness amounted to 0.585.
C55G C66A: the yeast fitness was determined as 0.546.
As for U53A C61A, the yeast fitness was 0.509.
In the case of U53A C61G it was ≤ 0.5; in that of U53C A69U, 0.997.
In the case of C55G U59G, the yeast fitness turned out to be 0.566.
Turning to C55A C66A, the yeast fitness came to 0.541.
As to C55A G56C G67C, the yeast fitness turned out to be 0.574.
On to C55U G58C A69U, for which the yeast fitness was determined as 0.537.
For the variant G51U A57G, the yeast fitness turned out to be 0.642.
Turning to G56A C66U, the yeast fitness was determined as 1.1.
Consider G52C C60A, for which the yeast fitness was determined as 0.641.
Consider G52C C60U, for which the yeast fitness is 0.533.
Regarding G51A U53G G68A, the yeast fitness was ≤ 0.5.
For G51C G68C, the yeast fitness worked out at 0.641.
As to C55U G63A A70U, the yeast fitness came out at 0.551.
For C55A the value was 0.656.
As to C55U, the yeast fitness is 0.721.
Turning to C55G, the yeast fitness is 0.695.
As for C55U G56A, the yeast fitness is 0.735.
Take G51C G52C U59A: the yeast fitness stood at 0.614.
As to U54C G63A, the yeast fitness was 0.701.
Consider G52A C60G, for which the yeast fitness was ≤ 0.5.
Take G52A C60A: the yeast fitness turned out to be 0.696.
For the variant C55A A57U C66U, the yeast fitness worked out at 0.574.
For U54A C55U, the yeast fitness was 0.615.
On to G52A C61A A69U, for which the yeast fitness was ≤ 0.5.
Turning to C55U A69U, the yeast fitness came to 0.684.
With C55U A69G, the yeast fitness amounted to 0.802.
On to G52C A65C, for which the yeast fitness is 0.907.
In the case of G52C A65U, the yeast fitness was determined as 0.614.
As for G52C A65G, the yeast fitness worked out at 0.613.
In the case of G56C C62U A70U, the yeast fitness came to 0.598.
Consider U53A, for which the yeast fitness amounted to 0.653.
For U53G the value was 0.629; for U53C, 0.875; for G52A G63A G67A, 0.553.
In the case of G52C A57C G63C, the yeast fitness came out at 0.519.
In the case of U54C A57G, the yeast fitness turned out to be 0.919.
On to U54C A57C, for which the yeast fitness turned out to be 0.619.
On to U54A C62U, for which the yeast fitness was 0.59.
Turning to C55U U59A A70U, the yeast fitness was found to be 0.524.
For C55G U64C, the yeast fitness came out at 0.679.
Turning to G51C C55U, the yeast fitness was ≤ 0.5.
As for G51C U54C C66U, the yeast fitness was ≤ 0.5.
Take U54C G56A C62A: the yeast fitness was ≤ 0.5.
For U54G C61A, the yeast fitness is ≤ 0.5.
With U54G C61G, the yeast fitness was ≤ 0.5.
In the case of G56C A57G G68U it was ≤ 0.5; in that of U53A G56A, 0.636; in that of G56C G68C, 0.716.
U54G A65G G68U A70C: the yeast fitness was ≤ 0.5.
As to G56C U59C, the yeast fitness came to 0.607.
As to G56C U59G, the yeast fitness turned out to be 0.693.
With C55G G68A, the yeast fitness came out at 0.604.
Regarding C55A A57C U64C A65U, the yeast fitness stood at 0.527.
On to U54A C66A, for which the yeast fitness was determined as 0.528.
Take U54A C66U: the yeast fitness was determined as 0.729.
For C55U C62A the value was 0.627; for G52A G58A, 0.69; for G56A A57U C62G, ≤ 0.5.
Take G56C U59A A65G: the yeast fitness was 0.571.
Consider G56A A65G C66U, for which the yeast fitness was found to be 0.763.
Take U53A G56C C60A A70G: the yeast fitness was 0.58.
With U53C C60U, the yeast fitness turned out to be 0.638.
With U54G C66A, the yeast fitness was 0.549.
U54G C66U: the yeast fitness was 0.653.
G51C U59C: the yeast fitness was 0.523.
U54C C66A: the yeast fitness amounted to 0.595.
C55U G58A G67A: the yeast fitness turned out to be 0.546.
Regarding C55G C60A C66A, the yeast fitness is ≤ 0.5.
With U53C G58A, the yeast fitness came to 1.02.
In the case of C55G G63C G67C, the yeast fitness is 0.532.
Consider G52A C62U G63A, for which the yeast fitness was ≤ 0.5.
For U54C G67U the value was 0.798.
On to G51U U53A, for which the yeast fitness is 0.657.
Take G51C C61G: the yeast fitness came to 1.04.
In the case of U54C C55G A57U C62U, the yeast fitness is ≤ 0.5.
On to G56C A57G A69C, for which the yeast fitness is ≤ 0.5.
For U53A C55A the value was 0.756; for U53C C60U A69C, 0.57.
Turning to U54G C61G A65U, the yeast fitness was determined as 0.596.
Take G52A A57C A70G: the yeast fitness was determined as 0.524.
With G56A A65U G67A, the yeast fitness is ≤ 0.5.
Consider U53A C61U U64A, for which the yeast fitness was ≤ 0.5.
Turning to G51C G63A, the yeast fitness was found to be 0.611.
With U53C A57C C66U, the yeast fitness is ≤ 0.5.
In the case of G51C C62U A70U, the yeast fitness is ≤ 0.5.
For the variant U54C C60U, the yeast fitness was 0.546.
For C55G C61G the value was ≤ 0.5; for G52C G63A A69G, ≤ 0.5; for C55U C61A A65G, ≤ 0.5.
Regarding C55U C61A A65U, the yeast fitness was 0.581.
As to U54C C62A, the yeast fitness came to 0.595.
As for G52C G56A C62U, the yeast fitness was 0.653.
In the case of G56C A69U, the yeast fitness came to 0.671.
Turning to U53C C61G G67A A69C, the yeast fitness turned out to be 0.552.
For the variant G51C C62G G68A, the yeast fitness stood at 0.715.
Take G52C G63A: the yeast fitness turned out to be 0.642.
In the case of U54A G56C it was 0.691.
With G51A U59A G67C, the yeast fitness was ≤ 0.5.
In the case of U54C it was 0.806; in that of U54G, 0.641.
For the variant U54A, the yeast fitness worked out at 0.659.
In the case of G51C U54A G56C it was ≤ 0.5; in that of G52C U53C G67C, ≤ 0.5.
In the case of G52C C55G it was 0.843; in that of G52C C55A, ≤ 0.5.
G56A G67A A69C: the yeast fitness stood at 0.797.
Take U54G A65U: the yeast fitness is ≤ 0.5.
As to G56C A70C, the yeast fitness is 0.813.
For the variant U54A G67A, the yeast fitness was determined as 0.656.
Consider G51C G58A, for which the yeast fitness worked out at 0.789.
With G56A A57U A70U, the yeast fitness is ≤ 0.5.
In the case of C55G A65C it was 0.529; in that of C55G A65G, 0.528; in that of C55G A65U, 0.692.
C55U C61A G68C: the yeast fitness was ≤ 0.5.
For the variant G52C U64A, the yeast fitness came out at 0.573.
For C55U A57C, the yeast fitness was found to be 0.584.
For C55U A57G, the yeast fitness turned out to be 0.747.
For G51A G67A, the yeast fitness amounted to 0.872.
For G51A G67U the value was 0.709; for G51A G67C, 0.857; for C55A G58C C66G, 0.623.
Take C55G C60A C62A G68A A69U: the yeast fitness was ≤ 0.5.
Turning to G56C G67A, the yeast fitness is 0.592.
Regarding G56C G67U, the yeast fitness is 0.524.
In the case of U53G C66A it was ≤ 0.5; in that of G52A G58C A70G, ≤ 0.5.
Take G52C U54C: the yeast fitness was 0.608.
Consider G56A C60U, for which the yeast fitness came to 0.845.
For the variant U53A A65G, the yeast fitness turned out to be 0.571.
In the case of U53A A65U, the yeast fitness was determined as 0.601.
Turning to U53G A57C, the yeast fitness is ≤ 0.5.
In the case of U53G A57U it was 0.626.
For G51A G52A the value was 0.571; for C55G G56A C61U, ≤ 0.5.
As to G52A G67C, the yeast fitness was 0.796.
With G52A G67U, the yeast fitness stood at 0.619.
As for U53C A57G C66U, the yeast fitness is ≤ 0.5.
In the case of C55U C66G it was 0.668.
On to G52A A57C, for which the yeast fitness was 0.789.
For the variant G52A A57U, the yeast fitness was 0.516.
C55A C62G A69C: the yeast fitness is ≤ 0.5.
With G51A G52C C61U, the yeast fitness is 0.536.
For C55G C66U A69C, the yeast fitness was ≤ 0.5.
In the case of G52C C66U it was 0.547.
